Laboratory results: ChEMBL document CHEMBL1250467, “Design, synthesis, and anticonvulsant activity of new N-Mannich bases derived from spirosuccinimides and spirohydantoins” (Bioorg Med Chem, 2010)
pIC50: −log10 of the molar value. Active and inactive are the calls of the source. The calls are words filed in the database; no cut-off is given here.

Tests used:
Mus musculus [1] = experiment: Neurotoxicity in CF1 albino mouse assessed as unable to grasp rotarod at 100 mg/kg, ip after 4 hrs by rotarod test; type: toxicity, organism-based; set-up: dose 100 mg/kg, route intraperitoneal; settings: in vivo
In short: (§1)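 Male CF-1 mice; compounds suspended in 0.5% methylcellulose/water and injected ip at 30, 100 and 300 mg/kg. MES, scPTZ (pentylenetetrazole 85 mg/kg sc at the test time) and rotarod neurotoxicity were scored at 0.5 and 4 h. Value is the lowest dose active or toxic in half or more of the animals; signs such as ataxia or tremor were recorded.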

Mus musculus [2] = experiment: Anticonvulsant activity in ip dosed CF1 albino mouse assessed as dose required to protect against maximal electroshock-induced seizures after 0.5 hrs; type: functional; in short: as §1
Mus musculus [3] = experiment: Anticonvulsant activity in ip dosed CF1 albino mouse assessed as dose required to protect against maximal electroshock-induced seizures after 4 hrs; type: functional; in short: as §1
Mus musculus [4] = experiment: Anticonvulsant activity in ip dosed CF1 albino mouse assessed as dose required to protect against subcutaneous pentylenetetrazole-induced seizures after 0.5 hrs; type: functional; in short: as §1
Mus musculus [5] = experiment: Anticonvulsant activity in ip dosed CF1 albino mouse assessed as dose required to protect against subcutaneous pentylenetetrazole-induced seizures after 4 hrs; type: functional; in short: as §1
Mus musculus [6] = experiment: Neurotoxicity in CF1 albino mouse at 300 mg/kg, ip after 4 hrs by rotarod test; type: toxicity, organism-based; set-up: dose 300 mg/kg, route intraperitoneal; settings: in vivo; in short: as §1
Rattus norvegicus [7] = experiment: Anticonvulsant activity in Sprague-Dawley rat assessed as protection against maximal electroshock-induced seizures at 30 mg/kg po after 0.25 hrs; type: functional
In short: (§2)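 Male Sprague–Dawley rats, four per group, given 30 mg/kg orally as a 0.5% methylcellulose/water suspension. MES protection scored at 0.25, 0.5, 1, 2 and 4 h after dosing, motor impairment checked in parallel; data are the number of the four rats protected.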

Rattus norvegicus [8] = experiment: Anticonvulsant activity in Sprague-Dawley rat assessed as protection against maximal electroshock-induced seizures at 30 mg/kg po after 0.5 hrs; type: functional; in short: as §2
Rattus norvegicus [9] = experiment: Anticonvulsant activity in Sprague-Dawley rat assessed as protection against maximal electroshock-induced seizures at 30 mg/kg po after 1 hr; type: functional; in short: as §2
Rattus norvegicus [10] = experiment: Anticonvulsant activity in Sprague-Dawley rat assessed as protection against maximal electroshock-induced seizures at 30 mg/kg po after 2 hrs; type: functional; in short: as §2
Rattus norvegicus [11] = experiment: Anticonvulsant activity in Sprague-Dawley rat assessed as protection against maximal electroshock-induced seizures at 30 mg/kg po after 4 hrs; type: functional; in short: as §2
Rattus norvegicus [12] = experiment: Anticonvulsant activity in po dosed Sprague-Dawley rat assessed as time required to peak protection against seizures; type: functional
Rattus norvegicus [13] = experiment: Anticonvulsant activity in po dosed Sprague-Dawley rat assessed as protection against maximal electroshock-induced seizures; type: functional
In short: (§3)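 Male Sprague–Dawley rats dosed orally (0.5% methylcellulose/water suspension), groups of eight, tested at the previously estimated time of peak effect. Doses varied until at least three points lay in the 10–90% range of protection (MES, scPTZ) or minimal rotarod neurotoxicity. ED50/TD50 with 95% confidence intervals came from regression; PI = TD50/ED50.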

Rattus norvegicus [14] = experiment: Anticonvulsant activity in po dosed Sprague-Dawley rat assessed as protection against subcutaneous pentylenetetrazole-induced seizures; type: functional; in short: as §3
[15] = Neurotoxicity in po dosed Sprague-Dawley rat by rotarod test; type: toxicity, organism-based; settings: in vivo; in short: as §3
Rattus norvegicus [16] = organism: Rattus norvegicus; experiment: Protection index, ratio of TD50 for Sprague-Dawley rat by rotarod test to ED50 for Sprague-Dawley rat by maximal electroshock test; type: functional; in short: as §3
Mus musculus [17] = experiment: Anticonvulsant activity in CF1 albino mouse assessed as protection against subcutaneous pentylenetetrazole-induced seizures at 300 mg/kg, ip after 0.5 hrs; type: functional, organism-based; set-up: dose 300 mg/kg; in short: as §1
Mus musculus [18] = experiment: Anticonvulsant activity in CF1 albino mouse assessed as protection against subcutaneous pentylenetetrazole-induced seizures at 300 mg/kg, ip after 4 hrs; type: functional, organism-based; set-up: dose 300 mg/kg; in short: as §1
Mus musculus [19] = experiment: Neurotoxicity in CF1 albino mouse assessed as mortality at 300 mg/kg, ip after 4 hrs by rotarod test; type: toxicity, organism-based; set-up: dose 300 mg/kg, route intraperitoneal; settings: in vivo
In short: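 Male CF-1 albino mice, groups of eight, were given the compound ip as a suspension in 0.5% methylcellulose/water at 30, 100 and 300 mg/kg. Rotarod testing at 0.5 and 4 h scored inability to keep balance on the rod. The value is the lowest dose causing toxicity in half or more animals, with response comments such as death.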

Mus musculus [20] = experiment: Anticonvulsant activity in CF1 albino mouse assessed as protection against maximal electroshock-induced seizures at 300 mg/kg, ip after 0.5 hrs; type: functional, organism-based; set-up: dose 300 mg/kg; in short: as §1
Mus musculus [21] = experiment: Neurotoxicity in CF1 albino mouse at 300 mg/kg, ip after 0.5 hrs by rotarod test; type: toxicity, organism-based; set-up: dose 300 mg/kg, route intraperitoneal; settings: in vivo; in short: as §1
Mus musculus [22] = experiment: Neurotoxicity in ip dosed CF1 albino mouse assessed as dose required to cause toxicity after 4 hrs by rotarod test; type: organism-based; settings: in vivo; in short: as §1
Mus musculus [23] = experiment: Anticonvulsant activity in CF1 albino mouse assessed as protection against electrically-induced seizure at 100 mg/kg, ip after 0.25 hrs by 6Hz psychomotor seizure test; type: functional, organism-based; set-up: dose 100 mg/kg
In short: (§4)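 Male CF-1 mice, compound suspended in 0.5% methylcellulose/water, given ip at 100 mg/kg; four mice per time point (0.25, 0.5, 1, 2, 4 h). Corneal stimulation with 0.2 ms monopolar rectangular pulses at 6 Hz for 3 s from a constant-current device, mice manually restrained. A mouse counted as protected if normal exploratory behaviour resumed within 10 s; motor impairment was noted alongside.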

Mus musculus [24] = experiment: Anticonvulsant activity in CF1 albino mouse assessed as protection against electrically-induced seizure at 100 mg/kg, ip after 0.5 hrs by 6Hz psychomotor seizure test; type: functional, organism-based; set-up: dose 100 mg/kg; in short: as §4
Mus musculus [25] = experiment: Anticonvulsant activity in CF1 albino mouse assessed as protection against electrically-induced seizure at 100 mg/kg, ip after 1 hr by 6Hz psychomotor seizure test; type: functional; settings: route intraperitoneal; in short: as §4
Mus musculus [26] = experiment: Anticonvulsant activity in CF1 albino mouse assessed as protection against electrically-induced seizure at 100 mg/kg, ip after 4 hrs by 6Hz psychomotor seizure test; type: functional; in short: as §4
Mus musculus [27] = experiment: Toxicity in CF1 albino mouse assessed as minimal motor impairment at 100 mg/kg, ip after 2 hrs; type: organism-based; set-up: dose 100 mg/kg, route intraperitoneal; settings: in vivo; in short: as §4
Rattus norvegicus [28] = experiment: Anticonvulsant activity in Sprague-Dawley rat assessed as protection against pilocarpine-induced status epilepticus at 600 mg/kg, ip measured after clonus of one of the fore limbs seizure stage; type: functional, organism-based; set-up: dose 600 mg/kg
In short: (§5)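 Male Sprague–Dawley rats (150–180 g) received compound ip at 600 mg/kg, then a challenge dose of pilocarpine. Seizure severity graded on the Racine scale; rats were scored as protected or not, and body weight change was taken 24 h after the first stage III seizure.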

Rattus norvegicus [29] = experiment: Anticonvulsant activity in Sprague-Dawley rat assessed as protection against pilocarpine-induced status epilepticus at 600 mg/kg, ip; type: functional, organism-based; set-up: dose 600 mg/kg; in short: as §5
Rattus norvegicus [30] = experiment: Toxicity in Sprague-Dawley rat assessed as change in body weight at 600 mg/kg, ip measured after 24 hrs of clonus of one of the fore limbs seizure stage in protected rat; type: organism-based; set-up: dose 600 mg/kg, route intraperitoneal; settings: in vivo; in short: as §5
Rattus norvegicus [31] = experiment: Toxicity in Sprague-Dawley rat assessed as change in body weight at 600 mg/kg, ip measured after 24 hrs of clonus of one of the fore limbs seizure stage in non-protected rat; type: organism-based; set-up: dose 600 mg/kg, route intraperitoneal; settings: in vivo; in short: as §5
[32] = Displacement of [3H]batrachotoxin from neurotoxin site 2 of voltage-gated sodium channel in rat forebrain tissue; settings: read-out: IC50
Mus musculus [33] = experiment: Neurotoxicity in CF1 albino mouse assessed as ataxia at 300 mg/kg, ip after 4 hrs by rotarod test; type: toxicity, organism-based; set-up: dose 300 mg/kg, route intraperitoneal; settings: in vivo; in short: as §1
Mus musculus [34] = experiment: Neurotoxicity in CF1 albino mouse assessed as tremors at 300 mg/kg, ip after 4 hrs by rotarod test; type: toxicity, organism-based; set-up: dose 300 mg/kg, route intraperitoneal; settings: in vivo; in short: as §1
Mus musculus [35] = experiment: Neurotoxicity in CF1 albino mouse assessed as muscle spasms at 300 mg/kg, ip after 4 hrs by rotarod test; type: toxicity, organism-based, Muscle tissue; set-up: dose 300 mg/kg, route intraperitoneal; settings: in vivo; in short: as §1

Compound	Activity (Mus musculus [2])	Activity (Mus musculus [3])	Activity (Mus musculus [6])	Activity (Rattus norvegicus [7])	Activity (Rattus norvegicus [8])	Activity (Rattus norvegicus [9])	Activity (Rattus norvegicus [10])	Activity (Rattus norvegicus [11])	Time (Rattus norvegicus [12])	ED50 (Rattus norvegicus [13])	TD50 [15]	PI (Rattus norvegicus [16])	Activity (Mus musculus [17])	Activity (Mus musculus [18])	Activity (Mus musculus [20])	also measured
O=C1NC2(CCc3ccccc3C2)C(=O)N1CN1CCN(CCO)CC1 (centres undefined)	100 mg/kg	300 mg/kg	Non-toxic	inactive	25%	50%	100%	100%	4 h	14.9 mg/kg	> 300 mg/kg	>20.09				Activity (Mus musculus [1]): Non-toxic; Activity (Mus musculus [4]): 100 mg/kg; Activity (Mus musculus [5]): 300 mg/kg; ED50 (Rattus norvegicus [14]): > 250 mg/kg
O=C1NC2(CCc3ccccc3C2)C(=O)N1CN1CCN(Cc2ccccc2)CC1 (centres undefined)	100 mg/kg	100 mg/kg	Non-toxic	25%	50%	75%	50%	50%					inactive	inactive		Activity (Mus musculus [19]): Non-toxic
O=C1CC2(CCc3ccccc3C2)C(=O)N1CN1CCN(c2cccc(C(F)(F)F)c2)CC1 (centres undefined)		100 mg/kg		inactive	inactive	75%	75%	100%	2 h	9 mg/kg	> 250 mg/kg	>27.78	inactive	inactive	inactive	Activity (Mus musculus [21]): Non-toxic; Activity (Mus musculus [22]): 300 mg/kg; Activity (Mus musculus [23]): inactive; Activity (Mus musculus [24]): inactive; Activity (Mus musculus [25]): 25%; Activity (Mus musculus [26]): inactive; Activity (Mus musculus [27]): Toxic; Activity (Rattus norvegicus [28]): inactive; Activity (Rattus norvegicus [29]): inactive; Activity (Rattus norvegicus [30]): Non-toxic; Activity (Rattus norvegicus [31]): 15 g; pIC50 [32]: 5.03
O=C1NC2(CCc3ccccc3C2)C(=O)N1CN1CCN(c2ccccc2F)CC1 (centres undefined)		100 mg/kg											inactive	inactive	inactive	Activity (Mus musculus [33]): Non-toxic; Activity (Mus musculus [34]): Non-toxic; Activity (Mus musculus [35]): Non-toxic
